Assay outcomes as filed in PubChem.
Shown is part of a subset that was picked to be rich in hits.
Lmaj promast: Leishmania major promastigote growth inhibition, primary screen; Leishmania major promastigotes, resazurin fluorescence viability; inhibition, % at 10 µM; 200,000 compounds, 9% hits; AID 1063, 2008; in the data active = inhibition above about 50%;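 note: promastigotes grown with compound for 44 hours at 28 °C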
HSF1 inhib: HSF1 inhibitors in luciferase reporter cells, primary screen, cell-based, NIH3T3, luminescence | NIH3T3-HGL HSE-luciferase, MG132-induced, luminescence 8 h; stronger effect = lower value | activity change, negative = inhibition, % at 7.5 µM (by protocol) | 300,000 compounds, 0.77% hits;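 active = more than half of replicate wells show activity change below -50%, luminescence cut by over half; inconclusive = some wells, but at most half, below -50%; inactive = no replicate well below -50%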;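 note: luciferase reports HSF-1 transcriptional activity via heat shock element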
Hsp70 activator: Hsp70 transcriptional activators, primary screen, cell-based, HeLa, Hsp70 promoter luciferase, luminescence, 10 µM; HeLa Hsp70 promoter luciferase reporter; scaled: vehicle 0, proteasome-inhibitor control 100%; activation, % at 10 µM; 200,000 compounds, 0.04% hits; AID 1203, 2008;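 active = activation above the mean across all tested compounds plus 3 SD, cutoff set per campaign, cut at about 5.5% in these data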
HSF-1 act: HSF-1 activators, primary screen, NIH3T3-HGL cells, MG132 stress, luminescence, single point. NIH3T3-HGL HSF-1 luciferase reporter, 8 h; 100% = twice DMSO control signal. 300,000 compounds, 1.7% hits. activation, % at 9 µM;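 active = mean replicate activation of at least 50% with a set share of replicates each reaching 50%; inconclusive = only one of those two conditions met; inactive = mean below 50% and too few replicates reaching it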
T cruzi inh: inhibitors of intracellular T. cruzi growth, primary screen, luminescence, NIH3T3 host cells | T. cruzi beta-gal in NIH3T3, 90 h | inhibition, % (concentration not given with the values) | 300,000 compounds, 1.4% hits | AID 1885, 2009;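 active = mean inhibition across valid replicates above about 55%, limit read from the data; inconclusive = mean below that limit but half or more replicates reach it; inactive = mean below it, under half of replicates reach it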;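 note: signal also drops with host cell toxicity which is not excluded here; higher percent means less beta-gal luminescence so fewer parasites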
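compound dosing = single 50 nL compound addition per well in DMSO | material = NIH/3T3 host cells with β-galactosidase reporter T. cruzi | input = 5,000 host fibroblasts per well | timing = ≥90 h infection period, 3 h prior cell attachment | read-out basis = percent inhibition of parasite-derived β-gal signal | detection = GalScreen β-gal luminescence, detergent lysis, 60 min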
Lmaj promast 1uM: Leishmania major promastigote growth inhibition, confirmation, 1 µM repeat of primary hits | shares compounds with Lmaj promast | L. major promastigote growth, resazurin fluorescence, 48 h | inhibition, % at 1 µM | 1,100 compounds, 13% hits | AID 1258, 2008;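 active = inhibition above about 50% in both repeat tests, limit read from the data; inconclusive = one repeat under the set limit, the other over it; inactive = both repeats under the set limit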
Of the large screens only hits and unclear results are named; the others gave an inactive call (follow-up assays come after a bar, where shown).

CCCCc1ccc(NC(=O)CSC2=NN3CCCC(=O)N=C3S2)cc1	none (no result: Lmaj promast, Hsp70 activator)
O=C(N/C=C/c1ccccc1)c1ccccc1	none (no result: Lmaj promast, Hsp70 activator)
O=[N+]([O-])c1cccc(-c2ccc3nnc(SCc4ccccn4)n3n2)c1	HSF-1 act 63
CCCS(=O)(=O)N1CCN(Cc2ccccc2OCC)CC1	none
O=C(Cn1cnc2c(nnn2-c2ccccc2)c1=O)N1CCCc2ccccc21	Lmaj promast 53 | Lmaj promast 1uM inactive
CCc1cc2cc(C(=O)Nc3ccc(F)cc3)sc2s1	none
COc1cc2[nH]c(C(=O)N3CCc4ccccc43)cc2c(OC)c1OC	none (no result: Lmaj promast, Hsp70 activator)
O=C(CN(C(=O)C1CSC(=O)C1)c1cccc(F)c1)NC1CCCC1 (stereo not given)	none
CC1(C)c2ssc(=S)c2-c2ccccc2N1C(=O)CSC1=NCCS1	none
CCCNC(=O)COC(=O)c1[nH]c(C)c(C(=O)OCC)c1C	none
CCCCn1c(CNC(=O)C23CC4CC(CC(C4)C2)C3)nnc1SC(C)CC (stereo not given)	none
CN(C(=S)NC(=O)c1ccccc1Br)C1CCCCC1	none
C=CCN=c1scc(C)n1/N=C/c1ccc(O)c(O)c1	none
Brc1ccccc1OCCCn1cnc2ccccc21	HSF-1 act 61
N=C(N)SCc1cn(-c2ccccc2)nc1-c1ccc(Br)cc1	Lmaj promast 101, T cruzi inh 55 | Lmaj promast 1uM 79
O=C(NNc1nc2ccccc2s1)c1ccc(F)cc1	none (no result: HSF1 inhib, HSF-1 act)
CCNC(=S)NNC(=O)c1ccccc1OC(F)F	none
COc1ccc(NC(=S)N(CCc2c(C)[nH]c3ccc(C)cc23)Cc2cccs2)cc1	Lmaj promast 54
CCCCCn1c(=N)n(CC(O)COc2ccccc2OC)c2ccccc21 (stereo not given)	Lmaj promast 83 | Lmaj promast 1uM inactive
N#Cc1ccc(/C=C/C(=O)c2ccc3c(c2)OCO3)cc1	none
O=C(NCc1ccncc1)Nc1cccc(Cl)c1	none
Cc1cccc(CSc2cccc3cccnc23)c1	Lmaj promast 100, HSF-1 act 288, T cruzi inh 70 | Lmaj promast 1uM inactive
O=C(NC1CCCC1)C(c1ccc(Cl)cc1)N(Cc1ccc(F)cc1)C(=O)CCl (stereo not given)	Lmaj promast 100.4
Cc1c(C#N)c(NC(=O)CCl)n(Cc2ccc(F)cc2)c1C	Lmaj promast 92
CC(C)OC(=O)c1cccc(C(=O)OCc2ccco2)n1	Lmaj promast 50 | Lmaj promast 1uM inactive
N#CCSc1nnc(Nc2ccccc2)s1	Lmaj promast 65
Cc1onc(-c2c(F)cccc2Cl)c1C(=O)OCn1nnc2ccccc2c1=O	Lmaj promast 99.4 (no result: HSF1 inhib, HSF-1 act, T cruzi inh)
COc1cc(CNCc2ccccn2)ccc1OCC(=O)NC(C)(C)C	none
Cc1ccc(Oc2cc(NC(=O)CCCn3nc([N+](=O)[O-])cc3C)cc([N+](=O)[O-])c2)cc1	Lmaj promast 95
CCOc1ccc(-c2nc(-c3cccnc3)no2)cc1OCC	Lmaj promast 80.5
CC(OC(=O)CCc1nc2ccccc2c(=O)[nH]1)C(=O)c1ccc(C(C)(C)C)cc1 (stereo not given)	Lmaj promast 54 | Lmaj promast 1uM inactive
COc1ccc(OC)c2[nH]c(=O)c(CCNC(=O)c3ccc(S(=O)(=O)N4CCCC4)cc3)cc12	Lmaj promast 67 | Lmaj promast 1uM inactive
Cc1cccc(CN2CCC(n3nccc3NC(=O)CCCc3ccccc3)CC2)n1	none (no result: Lmaj promast, Hsp70 activator)
Cc1ccccc1CC(=O)NCCN1CCOCC1	none (no result: Lmaj promast, Hsp70 activator)
Cc1c(C(=O)Nc2ccc(Cl)cc2)c2ccccn2c1C(=O)c1ccc(F)cc1	none
FC(F)(F)c1nc2ccccc2n2c(-c3c(Cl)cccc3Cl)nnc12	Lmaj promast 57 | Lmaj promast 1uM inactive
CSC(=S)NCc1cccnc1	Lmaj promast 81 | Lmaj promast 1uM inactive
Cc1ccc(OCCn2c(=O)oc3ccc(C)cc32)cc1	none
O=[N+]([O-])c1ccc(/C=N/Nc2nc(N3CCOCC3)nc(N3CCOCC3)n2)cc1	none
CCN(CC)c1ccc(C(=O)Nc2cccc(F)c2)cc1	HSF-1 act 61
O=[N+]([O-])c1cc(S(=O)(=O)c2ccc(N3CCCCC3)c([N+](=O)[O-])c2)ccc1N1CCCCC1	Lmaj promast 95
CC(C(=O)c1ccc(Br)cc1)[n+]1cccc(NC(=O)c2ccccc2)c1 (stereo not given)	Lmaj promast 56
COc1ccc(C(=O)N2CCCC(c3nc(-c4cccs4)no3)C2)cc1OC (stereo not given)	none
CCOc1ccc(CNC(=S)N/N=C/c2ccncc2)cc1	none
Cc1nc(CSc2ccc(Cl)cc2)cs1	HSF-1 act 51 (no result: Lmaj promast, Hsp70 activator)
COCCN(C(=O)CSc1nnc(-c2ccccc2C)n1C)c1c(N)n(Cc2ccccc2)c(=O)[nH]c1=O	none (no result: HSF1 inhib, HSF-1 act)
Cc1ccc(C(=O)NC(=S)Nc2nc(-c3cccc([N+](=O)[O-])c3)cs2)c(Cl)c1	none
O=C(Nc1cccc(-c2nc3ccccc3[nH]2)c1)c1ccco1	none
CCCc1nnc2n1N=C(c1ccc(C)cc1)CS2	none (no result: Lmaj promast, Hsp70 activator)
O=C(O)/C=C/C(=O)NC1CCS(=O)(=O)C1 (stereo not given)	Lmaj promast 61 | Lmaj promast 1uM inactive
Cc1ccc(Oc2ccc(S(=O)(=O)N3CCOCC3)cc2C(N)=O)c(-n2nc3ccccc3n2)c1	Lmaj promast 54 | Lmaj promast 1uM inactive
Cc1cc(C)c2[nH]c(=O)c(CN(Cc3nnnn3C3CCCC3)C3CCCCC3)cc2c1	none
Cc1ccc(-c2nc3ccccc3[nH]2)cc1NC(=O)c1ccc2c(c1)OCO2	HSF-1 act 88
COc1ccc(NC(=O)CCNC(=O)c2ccccc2Cl)cc1OC	none (no result: Lmaj promast, Hsp70 activator)
COc1cccc(/C=N/NC(=O)c2c(-c3ccccc3)noc2C)c1	none
CC(C)=CCOc1ccc([C@@H]2COc3c(ccc4c3C=CC(C)(C)O4)C2)c(O)c1	none (no result: Lmaj promast, Hsp70 activator)
c1cncc(C(c2nnnn2C2CCCCC2)N2CCCCC2)c1 (stereo not given)	none
CN(C)c1ccc(C(=S)N2CCCCCC2)cc1	Lmaj promast 76
Cc1ccc(-c2cc(C(F)F)n3ncc(C(=O)N4CCCCC4c4cccnc4)c3n2)cc1 (stereo not given)	Lmaj promast 95, T cruzi inh 63 | Lmaj promast 1uM inactive
Cc1nc([N+](=O)[O-])c(Br)n1CC(=O)c1cccc([N+](=O)[O-])c1	Lmaj promast 86, HSF-1 act 102
Cc1nn(-c2ccccc2)c2sc(-c3n[nH]c(=S)o3)cc12	none
O=C(C[n+]1ccccc1)c1ccc(-c2ccccc2)cc1	Lmaj promast 96 | Lmaj promast 1uM inactive
CCCCc1cc(=O)oc2cc(OCc3nn[nH]n3)ccc12	none (no result: Lmaj promast, Hsp70 activator)
CCOC(=O)CC(NC(=O)c1cccc2c1C(=O)N(Cc1cccnc1)C2)c1ccc(OC(C)C)cc1 (stereo not given)	none
O=C(COc1ccccc1F)NC1CCN(Cc2ccccc2)CC1	Lmaj promast 91 | Lmaj promast 1uM 72
Cc1nn(-c2nc3ccccc3[nH]2)c(N)c1-c1ccc(Cl)cc1	Lmaj promast 65 (no result: HSF1 inhib, HSF-1 act, T cruzi inh) | Lmaj promast 1uM 74
CN1c2cccc3cccc(c23)N(C)C1(C)C	Lmaj promast 99 | Lmaj promast 1uM inactive
Cc1ccccc1C(=O)Nc1ccnn1C1CCN(C(=O)C2CCOC2)CC1 (stereo not given)	none (no result: Lmaj promast, Hsp70 activator)
CCCOC(=O)CSC1=C(C#N)C(c2ccccc2Cl)CC(=O)N1 (stereo not given)	Lmaj promast 100 | Lmaj promast 1uM 93
